According to ChEMBL document CHEMBL1142103, “Bioactive lignans from Peperomia heyneana” (J Nat Prod, 2007):

Tests used:
[1] = Selectivity index, ratio of CC50 for C8166 cells to IC50 for HIV1 infected C8166 cells; assay type: functional
How it was run: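 Therapeutic index computed as CC50 (MTT viability of uninfected C8166, 72 h) divided by EC50 (inhibition of HIV-1 IIIB syncytium formation in C8166, 3 days), both run in parallel.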

[2] = Cytotoxicity against C8166 cells by MTT method; assay type: cell-based; conditions: human
How it was run: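 Uninfected C8166 cells (4 × 10^5/mL) exposed to graded compound concentrations for 72 h at 37 °C, 5% CO2. Supernatant removed, MTT (5 mg/mL stock in PBS) added for 4 h, formazan dissolved in 50% DMF–20% SDS, absorbance read at 595/630 nm. CC50 (50% loss of viable cells) taken from dose-response curve.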

[3] = test system: Human immunodeficiency virus 1; test: Antiviral activity against on HIV1 3b infected C8166 cells assessed as syncytial cell formation after 3 days; assay type: functional, organism-based; conditions: Human immunodeficiency virus 1, 3b, C8166, 72 h
How it was run: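 C8166 cells (8 × 10^5/mL) seeded with serial concentrations of compound, then infected with HIV-1 IIIB at 1300 TCID50/well; 3 days at 37 °C, 5% CO2. Syncytia (multinucleated giant cells) counted per well under inverted microscope; percent inhibition of syncytium formation versus untreated infected controls gives EC50.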

Row | SMILES | Ratio CC50/EC50 [1] | CC50 [2] [µM] | EC50 [3] [µM]
1 | COc1cc([C@@H](c2cc(OC)c3c(c2)OCO3)[C@@H]2COC(=O)[C@H]2C)cc(OC)c1OC [PEPEROMIN B] | 9.1 | 49.1 | 5.4
2 | COc1cc(C(c2cc(OC)c(OC)c(OC)c2)[C@@H]2COC(=O)[C@H]2C)cc(OC)c1OC [PEPEROMIN C] | 4.5 | 192 | 42.6
3 | COc1cc([C@H]2O[C@H](c3cc(OC)c4c(c3)OCO4)[C@@H](COC(C)=O)[C@@H]2CO)cc(OC)c1O | 4.6 | 229 | 49.8
4 | COc1cc(C(c2cc(OC)c3c(c2)OCO3)[C@@H]2COC(=O)[C@H]2C)cc2c1OCO2 [PEPEROMIN A] | 8.2 | 43.2 | 5.3
5 | Cc1cn([C@H]2C[C@H](N=[N+]=[N-])[C@@H](CO)O2)c(=O)[nH]c1=O [ZIDOVUDINE] | > 100000 | 4550 | 0.017
6 | COc1cc(C(c2cc(OC)c(OC)c(OC)c2)C2COC(=O)C2C)cc(O)c1OC (stereo not drawn) | 5.1 | 140 | 27.3
